Assay outcomes (PubChem BioAssay)
Most compounds without a hit are left out; they make up all but 5.8% or so of the library.
Pf Dd2 inh: inhibitors of Plasmodium falciparum Dd2 growth | P. falciparum Dd2 growth, SYBR Green, 72 h; hits give low values | hit rate 2.3% among 94,000 | activity change, % at 10 µM; in the data active = activity change below about -80%; inconclusive = no clear call, values can overlap the other calls
IDH1 mut inh: blocks human IDH1 R132H reductase activity; O75874; diaphorase/resazurin fluorescence, 60 min; inhibition, % at 10 µM; hit rate 0.18% among 70,000; AID 624101; in the data active = inhibition above about 34%; inconclusive = no clear call, values can overlap the other calls; inactive = below about 11%
Target sequence (O75874 whole entry R132H): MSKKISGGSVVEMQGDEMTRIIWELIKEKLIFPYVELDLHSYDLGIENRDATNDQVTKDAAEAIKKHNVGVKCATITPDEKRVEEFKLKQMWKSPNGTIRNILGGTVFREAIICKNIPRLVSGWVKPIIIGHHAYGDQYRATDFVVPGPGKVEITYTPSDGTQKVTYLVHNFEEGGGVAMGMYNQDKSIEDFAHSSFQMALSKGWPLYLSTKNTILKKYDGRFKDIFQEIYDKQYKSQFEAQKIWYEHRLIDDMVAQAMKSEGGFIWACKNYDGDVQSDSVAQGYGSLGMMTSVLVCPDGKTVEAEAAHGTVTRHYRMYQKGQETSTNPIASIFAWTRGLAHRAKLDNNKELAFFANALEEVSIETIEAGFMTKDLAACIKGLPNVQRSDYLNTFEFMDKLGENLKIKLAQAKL
T cruzi growth-1: T. cruzi proliferation inhibition | T. cruzi beta-gal in NIH3T3, GalScreen luminescence, 90 h | inhibition, % at 8.34 µM | hit rate 5.9% among 77,000;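 active = mean inhibition above about 93%, with at least 55% of replicates each passing it, limit read from the data, passing the limit was not always enough; inconclusive = only one of those two conditions holds; inactive = neither condition holds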
GASC1 inh: inhibitors of human demethylase GASC-1 KDM4C; inhibition, % at 12.5 µM; AID 720574; hit rate 0.15% among 96,000; GST-KDM4C 2-372, H3K9me3 peptide, LANCE TR-FRET;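 active = mean replicate inhibition above about 25%, with at least 55% of replicates also reaching it, limit read from the data, passing the limit was not always enough; inconclusive = only one of those two conditions met; inactive = neither condition met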
Target sequence (Q9H3R0 2-372 limits assumed): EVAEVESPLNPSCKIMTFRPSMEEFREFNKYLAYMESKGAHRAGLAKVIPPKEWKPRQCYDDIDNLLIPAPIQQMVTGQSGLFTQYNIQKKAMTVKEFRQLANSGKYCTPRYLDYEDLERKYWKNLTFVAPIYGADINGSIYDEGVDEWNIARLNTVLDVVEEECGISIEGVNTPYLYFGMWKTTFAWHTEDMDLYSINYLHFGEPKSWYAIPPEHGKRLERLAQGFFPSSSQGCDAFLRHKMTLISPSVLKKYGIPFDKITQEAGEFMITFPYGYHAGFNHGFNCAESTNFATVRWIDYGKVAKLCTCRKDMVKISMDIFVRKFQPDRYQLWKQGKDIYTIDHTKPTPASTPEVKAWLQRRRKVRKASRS
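Assay system: GST-GASC-1 enzyme fragment 2-372 | Amount: 10 nM enzyme | Medium: HEPES buffer, pH 7.5, plus ascorbate | Reagent: H3K9me3 peptide substrate, Fe(II), 2-oxoglutarate | Doses: Single-point compound screen | Incubation: 30 min demethylation and 1 h detection at room temperature | Measured by: LANCE TR-FRET, excitation 340 nm, emissions 618 and 671 nm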
T cruzi growth-2: blocks T. cruzi growth in NIH3T3 host cells; inhibition, % at 8.35 µM; T. cruzi beta-gal in NIH3T3, GalScreen luminescence, 90 h; hit rate 72% among 5,600; shares compounds with T cruzi growth-1; AID 651739;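 active = mean replicate inhibition above about 95% and at least 55% of replicates individually reaching it, limit read from the data; inconclusive = only one of the two criteria is met; inactive = neither criterion is met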
T cruzi growth-3: Trypanosoma cruzi proliferation inhibition; inhibition, % at 2.09 µM; hit rate 21% among 5,600; shares compounds with T cruzi growth-1; AID 651740; T. cruzi beta-gal in NIH3T3, GalScreen luminescence, 90 h;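 active = mean inhibition above about 95%, with at least 55% of replicates also reaching it, limit read from the data; inconclusive = meets just one of the two conditions; inactive = meets neither condition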
NIH3T3 tox: NIH/3T3 (mouse) viability loss; shares compounds with T cruzi growth-1; NIH/3T3 viability, CellTiter-Glo ATP luminescence, 90 h; cytotoxicity (signal decrease), % at 8.35 µM; hit rate 14% among 5,600;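 active = mean signal decrease across replicates above about 35% based on untreated-well scatter, with enough replicates individually passing, limit read from the data; inconclusive = no rule stated though some were filed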
3T3 cytotox 2: kills mouse NIH/3T3 fibroblasts; hit rate 56% among 5,600; AID 651744; shares compounds with T cruzi growth-1; NIH/3T3 viability, CellTiter-Glo ATP luminescence, 90 h; inhibition, % at 24.9 µM;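 active = mean loss of cell viability signal at or above a set limit, and enough replicates individually reaching it; inconclusive = meets only the mean limit or only the replicate share; inactive = meets neither condition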
Each line names hits and unclear results; the compound was inactive in the other large screens (follow-up assays come after a bar, where shown).

CCC(c1nc2ccccc2c(=O)n1-c1ccccn1)N1C(=O)c2ccccc2C1=O (stereo not given)	none (no result: Pf Dd2 inh, T cruzi growth-1, GASC1 inh)
CNC(=O)CN(c1cc(C)ccc1OC)S(C)(=O)=O	none (no result: Pf Dd2 inh, T cruzi growth-1, GASC1 inh)
C[C@H]1CN([C@@H](C)CO)C(=O)Cc2cc(NS(=O)(=O)c3ccc(F)cc3)ccc2O[C@H]1CN(C)CC1CCCCC1	none
C[C@H]1CN([C@@H](C)CO)C(=O)c2c(c3ccccc3n2C)-c2ccccc2CO[C@@H]1CN(C)S(=O)(=O)c1cccc(F)c1	Pf Dd2 inh -88, T cruzi growth-1 102 (no result: IDH1 mut inh) | T cruzi growth-2 108 | T cruzi growth-3 inactive | NIH3T3 tox inactive | 3T3 cytotox 2 27
C[C@H](CO)N1C[C@H](C)[C@@H](CN(C)CC2CCCCC2)Oc2ccc(NC(=O)CCC(F)(F)F)cc2C1=O	T cruzi growth-1 inconclusive (no result: IDH1 mut inh, GASC1 inh) | T cruzi growth-2 inactive | T cruzi growth-3 inactive | NIH3T3 tox inactive | 3T3 cytotox 2 inactive
Cc1c(CC(=O)O)c(=O)oc2cc(OCC(=O)O)ccc12	none (no result: Pf Dd2 inh, T cruzi growth-1, GASC1 inh)
O=C(Nc1ccc(Cl)cc1)N1C[C@H]2[C@@H](c3ccccc31)[C@H](CO)N2CC1CCCC1	none (no result: IDH1 mut inh)
COc1cccc(-c2ccc3c(c2)O[C@@H](CN(C)C(=O)C2CCCCC2)[C@H](C)CN([C@@H](C)CO)S3(=O)=O)c1	T cruzi growth-1 112 (no result: IDH1 mut inh) | T cruzi growth-2 105 | T cruzi growth-3 inactive | NIH3T3 tox inactive | 3T3 cytotox 2 90
COc1cc(-c2oc3cc(O)cc(O)c3c(=O)c2OC2OC(CO)C(O)C(O)C2O)ccc1O (stereo not given)	none (no result: Pf Dd2 inh, T cruzi growth-1, GASC1 inh)
N#C[C@@H]1[C@@H](c2ccc(C#Cc3cccc(F)c3)cc2)[C@H](CO)N1C(=O)C1CCC1	T cruzi growth-1 99 (no result: IDH1 mut inh) | T cruzi growth-2 104 | T cruzi growth-3 105 | NIH3T3 tox inactive | 3T3 cytotox 2 inactive
CN(CCCC(=O)O)c1nc(-c2ccc(F)cc2)cs1	none (no result: Pf Dd2 inh, T cruzi growth-1, GASC1 inh)
CN(C)C(=O)[C@@H]1[C@@H](CO)[C@@H]2Cn3c(ccc(C4=CCCCC4)c3=O)[C@@H]2N1Cc1ccccn1	T cruzi growth-1 active (no result: Pf Dd2 inh, IDH1 mut inh) | T cruzi growth-2 inactive | T cruzi growth-3 inactive | NIH3T3 tox inactive | 3T3 cytotox 2 39
C[C@@H]1CN([C@@H](C)CO)C(=O)c2cc(C#CCc3ccccc3)cnc2O[C@H]1CN(C)C(=O)C1CCCCC1	Pf Dd2 inh -82, T cruzi growth-1 114 (no result: IDH1 mut inh) | T cruzi growth-2 105 | T cruzi growth-3 inactive | NIH3T3 tox inactive | 3T3 cytotox 2 106
Cc1cccc(S(=O)(=O)N2C[C@H]3[C@@H](c4ccccc42)[C@H](CO)N3CC2CCCC2)c1	T cruzi growth-1 inconclusive (no result: IDH1 mut inh) | T cruzi growth-2 112 | T cruzi growth-3 inactive | NIH3T3 tox inactive | 3T3 cytotox 2 inconclusive
CCCC#Cc1ccc2c(c1)O[C@@H](CN(C)S(=O)(=O)c1cccc(F)c1)[C@@H](C)CN([C@@H](C)CO)S2(=O)=O	T cruzi growth-1 121.5 | T cruzi growth-2 104.9 | T cruzi growth-3 102.4 | NIH3T3 tox inactive | 3T3 cytotox 2 83.8
COc1ccc(NC(=O)Nc2ccc3c(c2)C(=O)N([C@@H](C)CO)C[C@@H](C)[C@@H](CN(C)Cc2ccccc2)OCCCC[C@H](C)O3)cc1	T cruzi growth-1 102.7 | T cruzi growth-2 106.4 | T cruzi growth-3 inactive | NIH3T3 tox inactive | 3T3 cytotox 2 inactive
C[C@H](CO)N1C[C@H](C)[C@H](CN(C)Cc2ccc(Oc3ccccc3)cc2)Oc2ccc(NC(=O)Nc3cccc4ccccc34)cc2C1=O	T cruzi growth-1 123 (no result: IDH1 mut inh) | T cruzi growth-2 104 | T cruzi growth-3 100 | NIH3T3 tox inactive | 3T3 cytotox 2 37
CNC[C@H]1Oc2cc(C#Cc3cccc(F)c3)ccc2S(=O)(=O)N([C@H](C)CO)C[C@@H]1C	T cruzi growth-1 inconclusive | T cruzi growth-2 104.5 | T cruzi growth-3 inactive | NIH3T3 tox inactive | 3T3 cytotox 2 105.1
C[C@@H]1CN([C@H](C)CO)C(=O)c2cc(NS(C)(=O)=O)ccc2O[C@@H](C)CCCCO[C@@H]1CN(C)Cc1ccc(C(F)(F)F)cc1	none
COc1ccccc1C#Cc1ccc([C@H]2[C@@H](CO)N3CCCCN(S(C)(=O)=O)C[C@H]23)cc1	none (no result: IDH1 mut inh)
COc1ccc(C#Cc2cnc3c(c2)C(=O)N([C@H](C)CO)C[C@H](C)[C@H](CN(C)C)O3)cc1	T cruzi growth-1 100.8 | T cruzi growth-2 inactive | T cruzi growth-3 inactive | NIH3T3 tox inactive | 3T3 cytotox 2 65.1
O=C(Nc1ccc(Cl)cc1)N[C@@H]1CC[C@@H](CCn2cc(-c3ccccc3F)nn2)O[C@H]1CO	T cruzi growth-1 105.4 | T cruzi growth-2 104.2 | T cruzi growth-3 inactive | NIH3T3 tox inactive | 3T3 cytotox 2 inactive
COc1cccc(-c2ccc3c(c2)O[C@H](CN(C)C(=O)C2CCCCC2)[C@H](C)CN([C@H](C)CO)S3(=O)=O)c1	T cruzi growth-1 115 (no result: IDH1 mut inh) | T cruzi growth-2 106 | T cruzi growth-3 98 | NIH3T3 tox 44 | 3T3 cytotox 2 87
COC(=O)C[C@H]1C[C@@H]2c3cc(NC(=O)Nc4ccc(C(F)(F)F)cc4)ccc3O[C@@H]2[C@@H](CO)O1	T cruzi growth-1 103.8 | T cruzi growth-2 108.3 | T cruzi growth-3 inactive | NIH3T3 tox inactive | 3T3 cytotox 2 25.3
C[C@H]1CCCCO[C@H](CN(C)Cc2ccc(C(F)(F)F)cc2)[C@@H](C)CN([C@@H](C)CO)C(=O)c2cc(NC(=O)c3ccncc3)ccc2O1	T cruzi growth-1 98.1 (no result: IDH1 mut inh) | T cruzi growth-2 102.5 | T cruzi growth-3 inactive | NIH3T3 tox inactive | 3T3 cytotox 2 106.0
CCN(CC(=O)Nc1ccc(OC)cc1)S(=O)(=O)c1ccc(Cl)cc1	none (no result: Pf Dd2 inh, T cruzi growth-1, GASC1 inh)
COCC(=O)N1CCCCN2[C@@H](CO)[C@H](c3ccc(C#Cc4cccnc4)cc3)[C@@H]2C1	T cruzi growth-1 99 (no result: IDH1 mut inh) | T cruzi growth-2 inactive | T cruzi growth-3 inactive | NIH3T3 tox inactive | 3T3 cytotox 2 inactive
Cc1ccc(S(=O)(=O)Nc2ccc3c(c2)C(=O)N([C@H](C)CO)C[C@H](C)[C@@H](CN(C)CC2CCCCC2)OCCCC[C@H](C)O3)cc1	none (no result: IDH1 mut inh)
C[C@@H]1CN([C@@H](C)CO)C(=O)c2cccc(NC(=O)c3ccncc3)c2O[C@H]1CN(C)Cc1ccc2c(c1)OCO2	T cruzi growth-1 103 | T cruzi growth-2 97 | T cruzi growth-3 inactive | NIH3T3 tox inactive | 3T3 cytotox 2 27
C[C@H]1CN([C@@H](C)CO)S(=O)(=O)c2ccc(Br)cc2O[C@H]1CN(C)S(=O)(=O)c1ccccc1F	none (no result: IDH1 mut inh)
CNC[C@@H]1OCCCC[C@H](C)Oc2ccc(NC(=O)CCC(F)(F)F)cc2C(=O)N([C@@H](C)CO)C[C@@H]1C	T cruzi growth-1 98 | T cruzi growth-2 inconclusive | T cruzi growth-3 inactive | NIH3T3 tox inactive | 3T3 cytotox 2 inactive
C/C=C/c1ccc2c(c1)O[C@@H](CN(C)Cc1ccncc1)[C@@H](C)CN([C@H](C)CO)S2(=O)=O	T cruzi growth-1 103 | T cruzi growth-2 96 | T cruzi growth-3 inactive | NIH3T3 tox inactive | 3T3 cytotox 2 57
C[C@@H]1CN([C@@H](C)CO)S(=O)(=O)c2ccc(C#CC3CCCCC3)cc2O[C@H]1CN(C)C	T cruzi growth-1 118 | T cruzi growth-2 104 | T cruzi growth-3 101 | NIH3T3 tox 38 | 3T3 cytotox 2 104
COc1ccccc1N(CC(=O)N(C)C)S(=O)(=O)c1ccc(C)cc1	none (no result: Pf Dd2 inh, T cruzi growth-1, GASC1 inh)
